Assay results gathered from unrelated publications.
Each line is one published result; the experiments were not run side by side.
ALK L1196M: ALK tyrosine kinase receptor (ALK, Homo sapiens, UniProt Q9UM73, L1196M)
ALK: ALK tyrosine kinase receptor (ALK, Homo sapiens, UniProt Q9UM73)

| Compound | target | assay | setting | quantity | value |
| --- | --- | --- | --- | --- | --- |
| CCCOc1ccc([C@@H]2[C@@H](C(=O)O)[C@H](c3ccc4c(c3)OCO4)CN2CC(=O)Nc2c(CC)cccc2CC)cc1 | ALK L1196M | cell-free assay, competition with immobilised ligand | 1 µM | remaining binding | 78% |
| CN1CC(Oc2cnc(C#N)cc2-c2ccn3nc(NC(=O)C4CC4)cc3c2)C1 | ALK | enzyme activity, inhibitor | 1 µM | inhibition | 0% |
| COc1cc2c(N3CCN(C(=O)Nc4ccc(OC(C)C)cc4)CC3)ncnc2cc1OCCCN1CCCCC1 | ALK | cell-free assay | 0.5 µM | remaining signal | 103% |
| N[C@H]1CCN(c2nccc(-c3cnn4ncccc34)n2)C1 | ALK | binding | 1 µM | remaining binding | 85% |
| Cc1ccc(Nc2nccc(N(C)c3ccc4c(C)n(C)nc4c3)n2)cc1S(N)(=O)=O | ALK | enzyme activity, inhibitor | 10 µM | inhibition | 79% |
| CCCOc1ccc(OC)c(F)c1C(=O)c1ccc(C(=O)N[C@@H]2CNC[C@H]2NC(=O)c2ccc3[nH]ncc3c2)cc1 | ALK | enzyme activity, inhibitor | 10 µM | remaining activity | 47% |
| CN(C)c1ncnc(-c2ccc3nc(Nc4cc(CN5CCN(C(=O)CC(F)(F)F)CC5)ccn4)[nH]c3c2)c1Cl | ALK L1196M | cell-free assay, competition with immobilised ligand | 1 µM | remaining binding | 79% |
| Cc1ccc(NC(=O)c2ccc(C)c(C(F)(F)F)c2)cc1C#Cc1nn(C2CCC(O)CC2)c2ncnc(N)c12 (stereo not drawn) | ALK | cell-free assay | 10 µM | remaining signal | 92% |
| CNC(=O)c1cc(Oc2ccc(NC(=O)Nc3ccc(Cl)c(C(F)(F)F)c3)cc2)ccn1 | ALK | enzyme activity, inhibitor | 10 µM | inhibition | 45% |
| Cc1[nH]c(/C=C2\C(=O)Nc3ccc(F)cc32)c(C)c1C(=O)N[C@H]1CCN(C(=O)N(C)C)C1 | ALK | enzyme activity, inhibitor | 1 µM | remaining activity | 73% |
| COc1ccc2cc(OCC3(C(=O)O)CN(C(=O)c4ccc(F)cc4)C3)ccc2c1 | ALK L1196M | cell-free assay, competition with immobilised ligand | 1 µM | remaining binding | 100% |
| CNCc1ccc(-c2cc(-c3nc(-c4ccc(S(=O)(=O)C(C)C)cc4)cnc3N)on2)cc1 | ALK | enzyme activity, inhibitor | 0.4 µM | inhibition | 2% |
| F[C@@H]1CCN(c2nccc(-c3cnn4ncccc34)n2)C1 | ALK L1196M | binding | 1 µM | remaining binding | 100% |
| Oc1ccc(-c2nc(-c3ccncc3)c(-c3ccc(F)cc3)[nH]2)cc1 | ALK | cell-free assay | 0.5 µM | remaining signal | 104% |
| COc1cc2ncnc(Nc3ccc(Oc4ccccc4)cc3C)c2cc1OC | ALK | enzyme activity, inhibitor | 1 µM | inhibition | -2% |
| Nc1ncnc2occ(-c3ccc(NC(=O)Nc4cc(C(F)(F)F)ccc4F)cc3)c12 | ALK | cell-free assay | 20 µM | remaining signal | 0.3% |
| CS(=O)(=O)Nc1cccc(-c2csc(NC(=O)CSc3nc4nccnc4c(=O)n3CCc3ccccc3)n2)c1 | ALK | enzyme activity, inhibitor | 10 µM | inhibition | 9% |
| Cc1nc(N2CC[C@@H](O)C2)ncc1-c1cc(C(F)(F)F)cc2[nH]ncc12 | ALK | cell-free assay, competition with immobilised ligand | 1 µM | remaining binding | 81% |

| Compound | target | assay | setting | quantity | value |
| --- | --- | --- | --- | --- | --- |
| Cc1ccc(C(=O)Nc2ccc(CN3CCN(C)CC3)c(C(F)(F)F)c2)cc1C#Cc1cnc2cccnn12 | ALK L1196M | cell-free assay | 23.5 nM | remaining signal | 99% |
| CCN(CC)CCNC(=O)c1c(C)[nH]c(/C=C2\C(=O)Nc3ccc(F)cc32)c1C | ALK | enzyme activity, inhibitor | 1 µM | remaining activity | 27% |
| CNC(=O)Nc1ccc2c(c1)[C@@]1(CC2)OC(=O)N(CC(=O)N(Cc2ccc(F)cc2)[C@@H](C)C(F)(F)F)C1=O | ALK | cell-free assay, competition with immobilised ligand | 1 µM | remaining binding | 77% |
| O=C(Nc1cnn(-c2csc(C(=O)NC3COC3)c2)c1)Nc1ccccc1Cl | ALK | enzyme activity, inhibitor | 5 µM | remaining activity | 101% |
| C[C@@H]1CCN(c2nccc(-c3cnn4ncccc34)n2)C1 | ALK | binding | 1 µM | remaining binding | 81% |
| COc1cc(-c2cn(C3CCc4c(F)cccc4N(CC(F)(F)F)C3=O)nn2)ccc1-n1cnc(C)c1 (stereo not drawn) | ALK L1196M | cell-free assay, competition with immobilised ligand | 1 µM | remaining binding | 100% |
| Cc1cnc(NC2CCOCC2)nc1-n1cnc(C(=O)NC(CN)c2cc(F)cc(Cl)c2)c1 (stereo not drawn) | ALK | enzyme activity, inhibitor, radiometric | 1 µM | remaining activity | 122% |
| CN(c1nccc(-c2cnn3ncccc23)n1)C1CC1 | ALK | binding | 1 µM | remaining binding | 100% |
| CC/C(=N\NC(=O)NCc1cccc(O)c1)c1ccc(O)c(C)c1O | ALK tyrosine kinase receptor (ALK, Homo sapiens, UniProt Q9UM73, F1174L) | enzyme activity, inhibitor | 0.1 µM | inhibition | -0.9% |
| c1cnn2ncc(-c3ccnc(N4CCC45COC5)n3)c2c1 | ALK L1196M | binding | 1 µM | remaining binding | 40% |
| CCN(CC)CCNC(=O)c1c(C)[nH]c(/C=C2\C(=O)Nc3ccc(F)cc32)c1C | ALK | cell-free assay | 0.5 µM | remaining signal | 16.6% |
| CCN(CC)c1ccc(C2=NNC(=O)CC2C)cc1[N+](=O)[O-] (stereo not drawn) | ALK | enzyme activity, inhibitor | 10 µM | remaining activity | 110% |
| CCCCN(CCCC)C(=O)CN1C[C@H](c2cc(OC)c3c(c2)OCO3)[C@@H](C(=O)O)[C@@H]1CC(C)(C)CCC | ALK L1196M | cell-free assay, competition with immobilised ligand | 1 µM | remaining binding | 100% |
| CN(C)c1ncc(F)c(-c2cnn3ncccc23)n1 | ALK L1196M | binding | 1 µM | remaining binding | 59% |
| O=C(NCc1ncc(C(F)(F)F)cc1Cl)c1ccc2c(c1)C1(CCS(=O)(=O)CC1)[C@@H](C1CC1)N2S(=O)(=O)c1ccc(F)cc1 | ALK tyrosine kinase receptor (ALK, Homo sapiens, UniProt Q9UM73, C1156Y) | cell-free assay, competition with immobilised ligand | 1 µM | remaining binding | 100% |
| CCCS(=O)(=O)Nc1ccc(F)c(C(=O)c2c[nH]c3ncc(-c4ccc(Cl)cc4)cc23)c1F | ALK | enzyme activity, inhibitor | 1 µM | inhibition | < 10% |
| CN(CCCC(F)(F)F)c1nccc(-c2cnn3ncccc23)n1 | ALK L1196M | binding | 1 µM | remaining binding | 100% |
| O=C(Nc1cnn(-c2csc(C(=O)NC3COC3)c2)c1)Nc1c(F)cccc1Cl | ALK | enzyme activity, inhibitor | 5 µM | remaining activity | 89.2% |
